According to ChEMBL document CHEMBL1151972, “Cytotoxic asterosaponins capable of promoting polymerization of tubulin from the starfish Culcita novaeguineae” (J Nat Prod, 2009):

Assays:
K562 = experiment: Cytotoxicity against human K562 cells after 72 hrs by MTT assay; assay type: functional, cell-based; conditions: K562, 72 h
Outline: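 Human leukemia K-562 cells; MTT colorimetric viability assay after 72 h exposure. IC50 read from dose-response curves as the concentration giving 50% lower absorbance than control cells. Mean of three independent experiments, triplicate wells per concentration.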

Bel-7402 = experiment: Cytotoxicity against human Bel7402 cells after 72 hrs by SRB assay; assay type: functional, cell-based; conditions: Bel-7402, 72 h
Outline: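 Human hepatoma BEL7402 cells; sulforhodamine B protein-staining assay after 72 h exposure. Dose-response curves plotted. IC50 = concentration giving 50% reduction in absorbance relative to control cells. Three independent experiments, each concentration in three replicate wells.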

Tubulin (Sus scrofa) [1] = target: T1, Tubulin (Sus scrofa) (UniProt P02554+P02550); experiment: Induction of pig brain tubulin polymerization assessed as end point promote coefficient at 9.3 uM by first high-throughput screening end-point assay
Outline: (§1)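 Tubulin prepared from pig brain; first high-throughput screening step. Polymerization followed by turbidity, end-point reading of the absorbance change at 350 nm, expressed as Pe (percent end-point promote coefficient). Samples above 20% Pe counted as active. Three independent experiments, eight replicate wells each.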

Tubulin (Sus scrofa) [2] = target: T1, Tubulin (Sus scrofa); experiment: Induction of pig brain tubulin polymerization assessed as kinetic promote coefficient at 9.3 uM by first high-throughput screening end-point assay
Tubulin (Sus scrofa) [3] = target: T1, Tubulin (Sus scrofa); experiment: Induction of pig brain tubulin polymerization assessed as end point promote coefficient at 8.9 uM by first high-throughput screening end-point assay; outline: as §1
Tubulin (Sus scrofa) [4] = target: T1, Tubulin (Sus scrofa); experiment: Induction of pig brain tubulin polymerization assessed as kinetic promote coefficient at 8.9 uM by first high-throughput screening end-point assay
Tubulin (Sus scrofa) [5] = target: T1, Tubulin (Sus scrofa); experiment: Induction of pig brain tubulin polymerization assessed as end point promote coefficient at 11.7 uM by first high-throughput screening end-point assay; outline: as §1
Tubulin (Sus scrofa) [6] = target: T1, Tubulin (Sus scrofa); experiment: Induction of pig brain tubulin polymerization assessed as kinetic promote coefficient at 11.7 uM by first high-throughput screening end-point assay

T1 sequence (P02550 whole entry, looked up): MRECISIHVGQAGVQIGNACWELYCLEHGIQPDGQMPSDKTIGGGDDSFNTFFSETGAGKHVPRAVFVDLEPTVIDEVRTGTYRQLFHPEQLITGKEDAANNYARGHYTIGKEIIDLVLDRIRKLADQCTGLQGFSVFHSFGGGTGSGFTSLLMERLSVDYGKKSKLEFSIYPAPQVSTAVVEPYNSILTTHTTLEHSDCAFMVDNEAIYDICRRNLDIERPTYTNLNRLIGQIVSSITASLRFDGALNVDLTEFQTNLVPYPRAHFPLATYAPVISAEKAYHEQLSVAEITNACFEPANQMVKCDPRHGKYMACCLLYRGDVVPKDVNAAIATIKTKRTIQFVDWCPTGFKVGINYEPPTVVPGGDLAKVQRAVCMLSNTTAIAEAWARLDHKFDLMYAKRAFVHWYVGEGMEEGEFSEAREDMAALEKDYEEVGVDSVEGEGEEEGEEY
T1 sequence (P02554 whole entry, looked up): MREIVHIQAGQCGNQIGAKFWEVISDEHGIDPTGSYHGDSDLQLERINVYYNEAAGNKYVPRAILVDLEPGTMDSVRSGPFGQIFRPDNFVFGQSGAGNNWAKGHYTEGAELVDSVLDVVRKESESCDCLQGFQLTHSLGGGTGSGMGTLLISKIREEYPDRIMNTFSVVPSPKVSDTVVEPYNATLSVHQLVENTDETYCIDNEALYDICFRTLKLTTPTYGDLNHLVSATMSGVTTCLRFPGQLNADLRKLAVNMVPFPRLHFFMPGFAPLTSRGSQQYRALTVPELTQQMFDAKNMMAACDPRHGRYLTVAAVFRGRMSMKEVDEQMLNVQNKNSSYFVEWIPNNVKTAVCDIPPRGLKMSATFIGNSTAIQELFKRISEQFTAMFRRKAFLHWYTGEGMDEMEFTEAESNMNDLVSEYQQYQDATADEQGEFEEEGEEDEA

Activity (Tubulin (Sus scrofa) [1])	Activity (Tubulin (Sus scrofa) [2])	Activity (Tubulin (Sus scrofa) [3])	Activity (Tubulin (Sus scrofa) [4])	Activity (Tubulin (Sus scrofa) [5])	Activity (Tubulin (Sus scrofa) [6])	Structure (SMILES)	IC50 (K562)	IC50 (Bel-7402)
–	–	–	–	–	–	CC[C@@]1(O)C(=O)OCc2c1cc1n(c2=O)Cc2cc3cc(O)ccc3nc2-1 [HYDROXYCAMPTOTHECIN]	180 nM	400 nM
42%	149%	–	–	–	–	CO[C@@H]1[C@@H](O)[C@H](O[C@H]2[C@H](O[C@@H]3[C@@H](O)[C@H](O[C@H]4C[C@@H]5C(=CC[C@]6(C)[C@@H]([C@H](C)CC[C@H](OS(=O)(=O)O)C(C)C)CC[C@@H]56)[C@@]5(C)CC[C@H](OS(=O)(=O)O)C[C@H]45)O[C@H](CO)[C@H]3O)OC[C@@H](O)[C@@H]2O)O[C@H](C)[C@H]1O [NOVAEGUINOSIDE C]	1300 nM	700 nM
–	–	23%	85%	–	–	CO[C@@H]1[C@@H](O)[C@H](O[C@H]2[C@H](O[C@@H]3[C@@H](O)[C@H](O[C@H]4C[C@@H]5C(=CC[C@]6(C)[C@@H]([C@H](C)/C=C/[C@@H](C)[C@@H](C)C(=O)NCCS(=O)(=O)O)CC[C@@H]56)[C@@]5(C)CC[C@H](OS(=O)(=O)O)C[C@H]45)O[C@H](CO)[C@H]3O)OC[C@@H](O)[C@@H]2O)O[C@H](C)[C@H]1O [NOVAEGUINOSIDE D]	4600 nM	4100 nM
–	–	–	–	32%	100%	CC(=O)O[C@H]1C(=O)[C@@]2(C)[C@H]([C@H](OC(=O)c3ccccc3)[C@]3(O)C[C@H](OC(=O)[C@H](O)[C@@H](NC(=O)c4ccccc4)c4ccccc4)C(C)=C1C3(C)C)[C@]1(OC(C)=O)CO[C@@H]1C[C@@H]2O	–	–
